The test system of data set [1] is A549. In words: Antiproliferative activity against human A549 cells incubated for 72 hrs by MTT assay. The format is functional, cell-based. Conditions: A549, 72 h. In outline: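 A549 in RPMI-1640 with 10% calf serum, 37 °C, 5% CO2; seeded 3000-5000 cells/well, 24 h before exposure to final 100, 10, 1, 0.1, 0.01 µM for 72 h. MTT (5 mg/ml in PBS) added, 4 h at 37 °C; formazan dissolved in DMSO, OD 570 nm. Three experiments in triplicate; IC50 from inhibition ratios.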
On the technique in general: Formazan colour is commonly taken as a measure of viable cells.

For data set [2], the system named is HCT-116. In words: Antiproliferative activity against human HCT116 cells incubated for 72 hrs by MTT assay. Type of data set: functional, cell-based. Conditions: HCT-116, 72 h. In a few lines: (§1)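 HCT-116, MCF-7 and U-87 MG grown in DMEM with 10% FBS, 37 °C, 5% CO2; 3000-5000 cells/well preincubated 24 h, then compounds at final 100, 10, 1, 0.1, 0.01 µM for 72 h.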

The test system of data set [3] is U-87 MG. Description: Antiproliferative activity against human U87MG cells incubated for 72 hrs by MTT assay. Type of data set: functional, cell-based, U-87MG ATCC. In outline:
as §1

Data set [4] has as its system MCF7. Description: Antiproliferative activity against human MCF7 cells incubated for 72 hrs by MTT assay. Type of data set: functional, cell-based. Conditions: MCF7, 72 h. In outline: as §1
Data set [5] can be described thus: Acute toxicity in mouse dosed orally once daily and observed for 7 days by up and down procedure. Type of data set: organism-based. The conditions noted are these: in vivo, po. In outline:
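Male mice, 20.1 ± 1.9 g. Compound dissolved in NMP, then diluted with PEG400 and water (NMP/PEG400/H2O 1:6:3 by volume), given by gavage at 20 ml/kg. Starting dose 10 mg/kg, single mouse per step; dose raised 1.5-fold when the animal behaved normally, continuing until a death occurred.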

Data set [6] deals with CCRF S-180. Description: Anticancer activity against mouse S180 cells transplanted in mouse assessed as reduction in tumor weight at 1 mg/kg, po dosed once daily for 8 days. The format is functional. The conditions noted are these: CCRF S-180, po, 192 h.
Data set [7] concerns the target PI3-kinase p110-alpha/p85-alpha (Homo sapiens, UniProt P42336). In words: Inhibition of p110alpha/p85alpha (unknown origin) incubated for 40 mins by luciferase based ATP depletion assay. The format is protein-complex assay.
Data set [8] concerns the target PI3-kinase p110-delta/p85-alpha (Homo sapiens, UniProt O00329). In words: Inhibition of p110delta/p85alpha (unknown origin) incubated for 40 mins by luciferase based ATP depletion assay. The format is protein-complex assay.
Data set [9] has as its target PI3K p110 beta/p85 alpha (Homo sapiens, UniProt P42338). Description: Inhibition of p110beta/p85alpha (unknown origin) incubated for 40 mins by luciferase based ATP depletion assay. Type of data set: protein-complex assay.
Data set [10] deals with Mus musculus. Description: Toxicity in mouse S180 cells transplanted mouse assessed as increase in body weight at 1 to 10 mg/kg, po dosed once daily for 8 days. Type of data set: organism-based, CCRF S-180. Conditions: in vivo, 192 h. In outline:
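S180 flank homograft mice (3×10^6 cells s.c., 8 per group) dosed orally once daily for 8 days at 1.0, 3.0 or 10.0 mg/kg in NMP/PEG400/H2O (1:6:3), solvent-only controls; body weights recorded daily and again at sacrifice on Day 9.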

The subject of data set [11] is CCRF S-180. Description: Anticancer activity against mouse S180 cells transplanted in mouse assessed as reduction in tumor weight at 10 mg/kg, po dosed once daily for 8 days. The format is functional. Conditions: CCRF S-180, po, 192 h.
Data set [12] relates to CCRF S-180. Description: Anticancer activity against mouse S180 cells transplanted in mouse assessed as reduction in tumor weight at 3 mg/kg, po dosed once daily for 8 days. Type of data set: functional. The conditions noted are these: CCRF S-180, po, 192 h.
In data set [13] the target is PI3-kinase subunit gamma/Phosphoinositide 3-kinase regulatory subunit 5 (Homo sapiens, UniProt P48736). Description: Inhibition of p110gamma/PIK3R5 (unknown origin) incubated for 40 mins by luciferase based ATP depletion assay. The format is protein-complex assay.
For data set [14], the target named is mTORC1 (Homo sapiens, UniProt P42345). In words: Inhibition of mTORC1 (unknown origin) incubated for 40 mins by luciferase based ATP depletion assay. Type of data set: protein-complex assay.

The values that follow come from ChEMBL document CHEMBL3612008, “Synthesis and anticancer effects evaluation of 1-alkyl-3-(6-(2-methoxy-3-sulfonylaminopyridin-5-yl)benzo[d]thiazol-2-yl)urea as anticancer agents with low toxicity” (Bioorg Med Chem, 2015).

The structures appear in SMILES notation.

Sequence of PI3-kinase subunit gamma/Phosphoinositide 3-kinase regulatory subunit 5 (P48736 whole entry): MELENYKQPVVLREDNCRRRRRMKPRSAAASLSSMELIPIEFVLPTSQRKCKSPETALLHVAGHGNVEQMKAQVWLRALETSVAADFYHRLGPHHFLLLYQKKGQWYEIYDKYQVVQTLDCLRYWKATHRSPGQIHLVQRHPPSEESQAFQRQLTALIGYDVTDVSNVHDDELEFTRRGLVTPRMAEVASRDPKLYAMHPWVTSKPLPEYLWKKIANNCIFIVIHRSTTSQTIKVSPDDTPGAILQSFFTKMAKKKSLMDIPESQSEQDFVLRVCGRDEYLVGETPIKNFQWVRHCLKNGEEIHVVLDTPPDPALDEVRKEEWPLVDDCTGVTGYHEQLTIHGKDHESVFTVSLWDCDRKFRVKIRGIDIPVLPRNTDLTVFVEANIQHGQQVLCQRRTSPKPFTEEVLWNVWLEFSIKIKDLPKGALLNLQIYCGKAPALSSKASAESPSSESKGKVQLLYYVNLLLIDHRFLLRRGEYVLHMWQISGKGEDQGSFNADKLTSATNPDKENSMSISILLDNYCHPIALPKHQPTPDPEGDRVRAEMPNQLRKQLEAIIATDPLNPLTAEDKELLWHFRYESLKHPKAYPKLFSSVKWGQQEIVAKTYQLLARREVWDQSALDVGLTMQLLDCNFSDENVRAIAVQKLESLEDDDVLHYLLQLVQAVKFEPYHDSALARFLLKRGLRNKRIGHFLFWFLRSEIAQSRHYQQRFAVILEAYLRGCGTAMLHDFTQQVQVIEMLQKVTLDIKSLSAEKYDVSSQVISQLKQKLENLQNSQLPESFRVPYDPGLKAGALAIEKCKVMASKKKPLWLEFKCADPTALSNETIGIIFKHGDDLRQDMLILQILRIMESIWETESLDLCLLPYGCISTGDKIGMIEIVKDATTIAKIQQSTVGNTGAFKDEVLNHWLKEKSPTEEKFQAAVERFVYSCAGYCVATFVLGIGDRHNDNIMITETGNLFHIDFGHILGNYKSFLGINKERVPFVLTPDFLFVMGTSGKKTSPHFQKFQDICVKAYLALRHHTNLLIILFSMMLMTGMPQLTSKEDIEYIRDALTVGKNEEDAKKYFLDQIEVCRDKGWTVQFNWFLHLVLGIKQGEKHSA
Sequence of PI3-kinase subunit gamma/Phosphoinositide 3-kinase regulatory subunit 5 (Q8WYR1 whole entry, further chain): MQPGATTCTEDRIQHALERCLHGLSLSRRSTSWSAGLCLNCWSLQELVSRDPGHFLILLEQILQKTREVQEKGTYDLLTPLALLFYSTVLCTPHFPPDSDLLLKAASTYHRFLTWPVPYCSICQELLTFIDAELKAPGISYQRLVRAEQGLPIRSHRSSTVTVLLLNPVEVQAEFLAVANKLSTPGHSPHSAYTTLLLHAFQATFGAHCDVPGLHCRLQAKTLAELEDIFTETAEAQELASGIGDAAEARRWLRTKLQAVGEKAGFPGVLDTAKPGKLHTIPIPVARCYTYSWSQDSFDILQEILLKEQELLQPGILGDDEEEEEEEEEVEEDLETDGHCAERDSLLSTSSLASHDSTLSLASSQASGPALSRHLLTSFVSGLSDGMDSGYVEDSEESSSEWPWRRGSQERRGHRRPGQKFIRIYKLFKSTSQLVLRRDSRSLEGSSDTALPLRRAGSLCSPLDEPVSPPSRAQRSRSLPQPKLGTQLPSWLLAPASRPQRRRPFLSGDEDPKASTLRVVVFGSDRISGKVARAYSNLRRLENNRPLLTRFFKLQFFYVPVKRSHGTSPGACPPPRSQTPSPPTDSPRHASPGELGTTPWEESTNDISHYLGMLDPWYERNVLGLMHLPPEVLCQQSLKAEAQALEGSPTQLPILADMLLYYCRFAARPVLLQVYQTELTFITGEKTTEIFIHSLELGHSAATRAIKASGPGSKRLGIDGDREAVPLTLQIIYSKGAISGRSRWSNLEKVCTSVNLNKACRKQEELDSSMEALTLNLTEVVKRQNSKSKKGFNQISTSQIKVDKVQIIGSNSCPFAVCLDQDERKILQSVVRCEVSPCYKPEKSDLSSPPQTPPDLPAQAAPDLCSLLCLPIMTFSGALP
Sequence of PI3K p110 beta/p85 alpha (P27986 whole entry): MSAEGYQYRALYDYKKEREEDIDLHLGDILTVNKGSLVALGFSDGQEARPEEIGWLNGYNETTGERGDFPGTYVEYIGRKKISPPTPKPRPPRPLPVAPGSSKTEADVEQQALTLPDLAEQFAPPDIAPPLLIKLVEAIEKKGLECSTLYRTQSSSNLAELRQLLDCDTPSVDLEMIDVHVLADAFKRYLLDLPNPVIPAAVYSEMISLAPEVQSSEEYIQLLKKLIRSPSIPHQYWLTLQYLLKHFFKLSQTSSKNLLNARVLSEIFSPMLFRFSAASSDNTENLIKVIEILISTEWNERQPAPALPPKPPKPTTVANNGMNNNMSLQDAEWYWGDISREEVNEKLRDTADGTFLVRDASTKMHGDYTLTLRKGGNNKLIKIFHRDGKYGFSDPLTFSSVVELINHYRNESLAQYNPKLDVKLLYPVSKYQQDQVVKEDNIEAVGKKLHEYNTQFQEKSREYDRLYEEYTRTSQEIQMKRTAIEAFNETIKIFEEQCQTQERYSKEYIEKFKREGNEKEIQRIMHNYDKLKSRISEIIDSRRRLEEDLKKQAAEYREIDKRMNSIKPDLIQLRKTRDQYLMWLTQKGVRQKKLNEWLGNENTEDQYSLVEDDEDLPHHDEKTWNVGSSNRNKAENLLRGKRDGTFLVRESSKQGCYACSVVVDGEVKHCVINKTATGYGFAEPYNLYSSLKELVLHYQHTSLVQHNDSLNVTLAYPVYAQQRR
Sequence of PI3K p110 beta/p85 alpha (P42338 whole entry): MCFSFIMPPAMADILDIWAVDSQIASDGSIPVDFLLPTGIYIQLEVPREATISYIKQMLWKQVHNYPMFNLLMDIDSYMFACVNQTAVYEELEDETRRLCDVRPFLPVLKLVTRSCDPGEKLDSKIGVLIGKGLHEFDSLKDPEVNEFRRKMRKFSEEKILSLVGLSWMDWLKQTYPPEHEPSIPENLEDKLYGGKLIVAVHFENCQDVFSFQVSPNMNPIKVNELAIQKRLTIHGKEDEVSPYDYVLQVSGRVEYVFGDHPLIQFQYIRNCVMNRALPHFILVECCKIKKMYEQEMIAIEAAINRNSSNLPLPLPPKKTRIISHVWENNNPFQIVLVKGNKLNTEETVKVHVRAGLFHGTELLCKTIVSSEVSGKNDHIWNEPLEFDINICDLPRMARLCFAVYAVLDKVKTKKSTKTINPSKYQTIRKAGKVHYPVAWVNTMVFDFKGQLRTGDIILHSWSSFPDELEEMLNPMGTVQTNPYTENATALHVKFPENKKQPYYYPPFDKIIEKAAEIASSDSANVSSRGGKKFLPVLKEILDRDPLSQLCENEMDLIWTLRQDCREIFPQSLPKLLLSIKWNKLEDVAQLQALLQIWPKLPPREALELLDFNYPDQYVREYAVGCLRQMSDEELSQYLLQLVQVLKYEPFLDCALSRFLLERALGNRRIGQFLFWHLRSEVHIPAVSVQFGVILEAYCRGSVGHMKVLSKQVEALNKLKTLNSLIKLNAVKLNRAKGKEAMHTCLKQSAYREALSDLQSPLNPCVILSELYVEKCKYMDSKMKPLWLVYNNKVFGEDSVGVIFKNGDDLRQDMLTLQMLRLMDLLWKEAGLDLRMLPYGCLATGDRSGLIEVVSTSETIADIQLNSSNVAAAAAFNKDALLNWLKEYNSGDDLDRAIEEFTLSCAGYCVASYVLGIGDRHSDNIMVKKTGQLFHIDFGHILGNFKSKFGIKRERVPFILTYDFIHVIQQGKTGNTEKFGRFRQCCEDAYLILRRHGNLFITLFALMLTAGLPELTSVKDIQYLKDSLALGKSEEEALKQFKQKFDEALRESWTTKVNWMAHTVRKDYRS
Sequence of PI3-kinase p110-delta/p85-alpha (P27986 whole entry): as the sequence (P27986 whole entry) above
Sequence of PI3-kinase p110-delta/p85-alpha (O00329 whole entry): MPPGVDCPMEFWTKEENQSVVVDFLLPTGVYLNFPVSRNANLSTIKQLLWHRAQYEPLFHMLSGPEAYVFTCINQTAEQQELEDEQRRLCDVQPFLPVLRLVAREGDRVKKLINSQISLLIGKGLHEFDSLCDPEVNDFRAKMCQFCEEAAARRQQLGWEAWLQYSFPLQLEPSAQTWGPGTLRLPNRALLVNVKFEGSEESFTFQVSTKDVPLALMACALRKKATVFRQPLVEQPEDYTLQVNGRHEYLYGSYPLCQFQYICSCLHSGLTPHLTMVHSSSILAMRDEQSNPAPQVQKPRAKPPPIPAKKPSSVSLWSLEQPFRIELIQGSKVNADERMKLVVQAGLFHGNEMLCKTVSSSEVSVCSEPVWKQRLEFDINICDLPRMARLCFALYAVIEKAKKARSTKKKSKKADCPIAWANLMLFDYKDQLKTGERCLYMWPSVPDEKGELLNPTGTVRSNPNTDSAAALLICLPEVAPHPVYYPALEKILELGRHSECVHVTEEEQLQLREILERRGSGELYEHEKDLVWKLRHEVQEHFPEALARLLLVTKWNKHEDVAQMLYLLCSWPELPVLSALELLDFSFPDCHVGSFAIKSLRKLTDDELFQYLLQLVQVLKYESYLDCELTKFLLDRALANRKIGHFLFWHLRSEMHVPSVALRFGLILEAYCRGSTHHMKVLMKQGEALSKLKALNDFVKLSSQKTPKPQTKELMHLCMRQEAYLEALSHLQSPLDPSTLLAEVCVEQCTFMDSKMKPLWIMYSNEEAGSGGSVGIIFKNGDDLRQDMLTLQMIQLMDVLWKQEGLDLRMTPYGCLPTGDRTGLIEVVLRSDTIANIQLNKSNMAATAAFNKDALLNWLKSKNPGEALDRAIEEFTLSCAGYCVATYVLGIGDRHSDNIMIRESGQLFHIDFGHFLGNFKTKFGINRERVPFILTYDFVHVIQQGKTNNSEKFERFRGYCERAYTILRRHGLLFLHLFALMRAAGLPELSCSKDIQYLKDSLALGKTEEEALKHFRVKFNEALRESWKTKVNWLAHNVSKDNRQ

In general, IC50 refers to the point on the concentration scale where inhibition reaches its midpoint. In the case of `COc1ncc(-c2ccc3nc(NC(=O)NCCN4CCOCC4)sc3c2)cc1NS(=O)(=O)c1ccc(F)cc1`, the IC50 in data set [1] was determined as 430 nM; in data set [2], 520 nM; in [3] it was 490 nM; in data set [4], 750 nM.

Turning to `COc1ncc(-c2ccc3nc(NC(=O)NCCN4CCOCC4)sc3n2)cc1NS(=O)(=O)c1ccc(F)cc1`, the IC50 in data set [1] turned out to be 490 nM; in data set [2], 250 nM; in [3] it was 480 nM; in data set [4] it was 260 nM.

`O=S(=O)(Nc1cc(-c2ccc3nc(NC4CC4)sc3c2)cnc1Cl)c1ccc(F)cc1` displayed a 50% inhibitory concentration (IC50) in data set [2] of 5750 nM. In other words, the single-digit micromolar range.

As to `O=C(Nc1nc2ccc(-c3cnc(Cl)c(NS(=O)(=O)c4ccc(F)cc4)c3)cc2s1)NC1CC1`, the IC50 in data set [1] stood at 1030 nM; in data set [2], 1750 nM; in data set [3] it was 1720 nM; in [4], 1090 nM.

In the case of `COc1ncc(-c2ccc3nc(NC(=O)NCCN4CCOCC4)sc3c2)cc1NS(=O)(=O)c1ccc(Cl)cc1`, the half-maximal inhibitory concentration (IC50) turned out to be 530 nM in data set [1], 540 nM in data set [2], 1050 nM in data set [3] and 650 nM in data set [4].

As to `COc1ccc(-c2ccc3nc(NC(=O)NCCN4CCOCC4)sc3c2)cn1`, the 50% inhibitory concentration (IC50) in data set [1] was 5160 nM; in [2], greater than 20000 nM; in data set [3] it was 7230 nM; in [4] it was greater than 20000 nM.

Consider `COc1ncc(-c2ccc3nc(NC(=O)NCCN(C)C)sc3c2)cc1NS(=O)(=O)c1ccc(F)cc1`, for which the IC50 in data set [1] stood at 470 nM; in [2], 240 nM; in [3], 1020 nM; in [4], 500 nM.

Consider `COc1ncc(-c2ccc3nc(NC4CC4)sc3c2)cc1NS(=O)(=O)c1ccc(F)cc1`, for which the concentration for half-maximal inhibition (IC50) is 1330 nM in data set [1], 1560 nM in [2], 1500 nM in data set [3] and 450 nM in data set [4].

As for `CCN(CC)CCNC(=O)Nc1nc2ccc(-c3cnc(OC)c(NS(=O)(=O)c4ccc(C)cc4)c3)cc2s1`, the concentration for half-maximal inhibition (IC50) is 310 nM in data set [1], 180 nM in data set [2], 360 nM in [3] and 170 nM in [4].

For the compound `COc1ncc(-c2ccc3nc(NC(=O)NCCN4CCCCC4)sc3c2)cc1NS(=O)(=O)c1ccc(F)cc1`, the 50% inhibitory concentration (IC50) was determined as 330 nM in [1], 610 nM in data set [2], 750 nM in [3] and 450 nM in data set [4].

`COc1ncc(-c2ccc3nc(NC(=O)NCCN4CCOCC4)sc3c2)cc1NS(=O)(=O)C1CC1`: the IC50 in data set [1] came to 1920 nM; in [2], 640 nM; in data set [3] it was 1670 nM; in data set [4] it was 1800 nM.

One may read the LD50 as the dose expected to kill half of the subjects tested. `COc1ncc(-c2ccc3nc(NC(=O)NCCN4CCN(C)CC4)sc3c2)cc1NS(=O)(=O)c1ccc(F)cc1`: the half-inhibitory concentration (IC50) in data set [1] stood at 550 nM; in [2], 540 nM; in data set [3] it was 440 nM; in data set [4] it was 470 nM. The compound further yielded an LD50 at 168 h in [5] of 300 mg/kg.

Regarding `COc1ncc(-c2ccc3nc(NC(=O)NCCN4CCCC4)sc3c2)cc1NS(=O)(=O)c1ccc(F)cc1`, the IC50 in data set [1] worked out at 300 nM; in data set [2], 310 nM; in data set [3], 360 nM; in data set [4], 410 nM. In addition, in data set [5], the LD50 at 168 h is 300 mg/kg.

`Cn1c(=O)n(-c2ccc(C(C)(C)C#N)cc2)c2c3cc(-c4cnc5ccccc5c4)ccc3ncc21` [DACTOLISIB]: the figures for the half-inhibitory concentration (IC50) in [1], in [3] and in data set [4] were 760 nM, 1410 nM and 480 nM, respectively.

With `COc1ncc(-c2ccc3nc(NC(=O)NCCN4CCOCC4)sc3c2)cc1C#N`, the 50% inhibitory concentration (IC50) came to 4710 nM in [1], 4550 nM in [2], 8380 nM in data set [3] and 2300 nM in data set [4].

By inhibition in vivo is commonly meant the percentage by which the read-out fell short of the control. With `CCN(CC)CCNC(=O)Nc1nc2ccc(-c3cnc(OC)c(NS(=O)(=O)c4ccc(F)cc4)c3)cc2s1`, the IC50 in data set [1] was 450 nM; in data set [2], 300 nM; in [7] it was 13 nM; in data set [8] it was 148 nM; in [9] it was 90 nM; in data set [3] it was 390 nM. For the same compound, the half-inhibitory concentration (IC50) was 320 nM in data set [4], 11 nM in data set [13] and 78 nM in data set [14]. In addition, the inhibition in vivo at 1 mg/kg in data set [6] was determined as 27.2%. Further, the Activity entry in [10] is on record as “Non-toxic”. Besides, the median lethal dose (LD50) at 168 h in [5] was determined as 320 mg/kg. For the same compound, the inhibition in vivo at 10 mg/kg in [11] came out at 56.2%. Also, the inhibition in vivo at 3 mg/kg in data set [12] came to 44.3%.

Consider `CCCNc1nc2ccc(-c3cnc(Cl)c(NS(=O)(=O)c4ccc(F)cc4)c3)cc2s1`, for which the IC50 in data set [2] is greater than 20000 nM.

In the case of `COc1ncc(-c2ccc3nc(NC(=O)NC4CC4)sc3c2)cc1NS(=O)(=O)c1ccc(F)cc1`, the IC50 turned out to be 900 nM in data set [1], 470 nM in data set [2], 520 nM in data set [3] and 1190 nM in data set [4].

Consider `O=C(NCCN1CCOCC1)Nc1nc2ccc(-c3cnc(Cl)c(NS(=O)(=O)c4ccc(F)cc4)c3)cc2s1`, for which the IC50 came to 6690 nM in data set [1], 2960 nM in [2], 2390 nM in data set [3] and 950 nM in data set [4].

Consider `COc1ncc(-c2ccc3nc(NC(=O)NCCN4CCOCC4)sc3c2)cc1NS(=O)(=O)c1ccc(C)cc1`, for which the IC50 in data set [1] was 380 nM; in data set [2] it was 570 nM; in [3], 520 nM; in [4], 210 nM.

For `CCN(CC)CCNC(=O)Nc1nc2ccc(-c3cnc(Cl)c(NS(=O)(=O)c4ccc(F)cc4)c3)cc2s1`, the concentration for half-maximal inhibition (IC50) in data set [1] was found to be 5260 nM; in data set [2] it was 920 nM; in data set [3] it was 1390 nM; in data set [4], 710 nM.

For `CNC(=O)Nc1nc2ccc(-c3cnc(OC)c(NS(=O)(=O)c4ccc(F)cc4)c3)cc2s1`, the IC50 in [1] came to 1560 nM; in data set [2], 870 nM; in data set [3], 1230 nM; in data set [4], 1190 nM. Further, the LD50 at 168 h in data set [5] was found to be 40 mg/kg.

For `CC(=O)Nc1nc2ccc(-c3cnc(Cl)c(NS(=O)(=O)c4ccc(F)cc4)c3)cc2s1`, the IC50 in data set [1] was 410 nM; in data set [2] it was 440 nM; in data set [3] it was 440 nM; in data set [4], 430 nM. The compound also had a median lethal dose (LD50) at 168 h in [5] of 20 mg/kg.

As to `CCOC(=O)CNc1nc2ccc(-c3cnc(OC)c(NS(=O)(=O)c4ccc(F)cc4)c3)cc2s1`, the IC50 in data set [2] is greater than 20000 nM.
